Measured values collected from several papers.
Compare with care: the assays were run in different laboratories.
Target: Insulin receptor (INSR, Homo sapiens, UniProt P06213)

| SMILES | read-out | action | technique | tested at | quantity | value |
| --- | --- | --- | --- | --- | --- | --- |
| Cn1cc(-c2cc(F)cc(N3CCn4c(cc5c4CCCC5)C3=O)c2CO)cc(Nc2ccc(N3CCN(C4COC4)CC3)cn2)c1=O | enzyme activity | inhibitor |  | 0.1 µM | inhibition | 8% |
| O=C(Nc1cccnn1)N1CCN([C@@H]2CCOc3cc(C(F)(F)F)ccc32)CC1 | enzyme activity | inhibitor |  | 20 µM | inhibition | 14% |
| C#Cc1n[nH]c2c(-c3cn([C@@H](C)c4ccccc4)c(=O)[nH]c3=O)cc(F)cc12 | enzyme activity | inhibitor |  | 0.1 µM | inhibition | 7.7% |
| CC(C)(C)c1cc(C=C(C#N)C#N)cc(Br)c1O | enzyme activity | inhibitor |  | 0.5 µM | remaining activity | 105% |
| Cn1cncc1[C@@](O)(COc1ccc(C#N)cc1-c1ccc(OC(F)(F)F)cc1)c1ccc(C#N)cc1 | cell-free assay |  | competition with immobilised ligand | 1 µM | remaining binding | 84% |
| COc1ncccc1-c1cnn2ccc(N3CCN(C(=O)OC(C)C)CC3)nc12 | binding |  | competition with immobilised ligand | 1 µM | remaining binding | 95% |
| N#CC1(c2ccccn2)CCN(Cc2cc(C(=O)O)c(=O)n3ccccc23)CC1 | cell-free assay |  | competition with immobilised ligand | 1 µM | remaining binding | 74% |
| C[C@H](C(=O)N[C@H]1COc2ccccc2[C@@H]1S(C)(=O)=O)c1ccc(F)cc1 | enzyme activity | inhibitor |  | 10 µM | inhibition | -14% |
| Nc1ncc(-c2nc(N3CCOCC3)nc(N3CCOCC3)n2)c(C(F)F)n1 | cell-free assay |  | competition with immobilised ligand | 10 µM | remaining binding | 50% |
| c1ccc(C(NCCNC(c2ccccc2)c2ccccc2)c2ccccc2)cc1 | enzyme activity | inhibitor |  | 10 µM | inhibition | -6% |
| O=c1[nH]c2ccccc2n1C1CCN(Cc2ccc(-c3[nH]c4cc5ncnc5cc4nc3-c3ccccc3)cc2)CC1 | cell-free assay |  |  | 0.5 µM | remaining signal | 102% |
| Cc1ncc(C)n2nc(/C=C/c3nc(N4CCCC4)cc(N4CCOCC4)n3)nc12 | enzyme activity | inhibitor |  | 10 µM | inhibition | 37% |
| Cc1nn(C)cc1-c1nc2c(N3CCN(Cc4ccc(Cl)cc4)CC3)c(Cl)cnc2[nH]1 | binding |  | competition with immobilised ligand | 1 µM | remaining binding | 100% |
| Cn1cc(-c2cccc(N3CCc4c(sc5c4CC(C)(C)C5)C3=O)c2CO)cc(Nc2ccncn2)c1=O | enzyme activity | inhibitor |  | 1 µM | inhibition | 6% |
| C#Cc1n[nH]c2c(-c3cn([C@@H](C)c4ccccn4)c(=O)[nH]c3=O)cc(F)cc12 | enzyme activity | inhibitor |  | 0.1 µM | inhibition | 9% |
